High-throughput results from PubChem BioAssay.
DENV2 CPE rescue = inhibitors of DENV2 cytopathic effect; CPE inhibition, % at 9.99 µM; DENV2-infected cells, cytopathic effect rescue, plate reader; AID 651640; hit rate 1.7% among 350,000; in the data active means CPE inhibition above about 20%, passing the limit was not always enough; inconclusive means no clear call, values can overlap the other calls; tested in BHK-21 cells;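 further: 0% = median of neutral control wells and 100% = median of positive control wells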
E-sel inducer = induces E-selectin expression in human endothelial cells | P16581 | HUVEC E-selectin immunofluorescence imaging; normalized: neutral wells 0, TNF-alpha wells 100 | activation, % at 7.58 µM | hit rate 0.37% among 260,000;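 active means mean E-selectin-positive cell signal at least 10% of the positive control, reached in at least 60% of replicates, without over 20% cell loss; inconclusive means no rule given, readout overlaps actives, possibly toxicity-flagged; inactive means the rest, including those meeting only one limit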
Target sequence (P16581 whole entry, looked up): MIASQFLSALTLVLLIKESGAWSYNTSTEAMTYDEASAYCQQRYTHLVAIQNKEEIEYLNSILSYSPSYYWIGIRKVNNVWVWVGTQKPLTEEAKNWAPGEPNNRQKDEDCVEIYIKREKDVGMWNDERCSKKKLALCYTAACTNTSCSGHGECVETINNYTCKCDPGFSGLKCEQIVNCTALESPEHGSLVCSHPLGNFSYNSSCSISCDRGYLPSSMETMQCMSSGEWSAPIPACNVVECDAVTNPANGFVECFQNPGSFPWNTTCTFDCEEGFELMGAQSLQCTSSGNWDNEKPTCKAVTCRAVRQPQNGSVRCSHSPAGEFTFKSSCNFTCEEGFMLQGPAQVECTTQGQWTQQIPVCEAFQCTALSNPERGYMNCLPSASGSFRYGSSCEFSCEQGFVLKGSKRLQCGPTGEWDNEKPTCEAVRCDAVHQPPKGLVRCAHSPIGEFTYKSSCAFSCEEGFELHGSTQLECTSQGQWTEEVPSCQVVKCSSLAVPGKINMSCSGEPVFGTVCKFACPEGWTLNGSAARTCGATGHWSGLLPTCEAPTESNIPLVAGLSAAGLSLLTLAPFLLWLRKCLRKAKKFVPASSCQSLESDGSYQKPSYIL
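System: HUVEC / Compound: single concentration / Signal: immunofluorescence imaging / Read-out: percent E-selectin-positive cells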
miR122 inh = blocks miR-122 activity in Huh7 sensor cells; Huh7 miR-122 Renilla luciferase sensor, 48 h; neutral wells = 0, positive control = 100; activation (reporter increase), % at 12.5 µM; hit rate 0.3% among 340,000; AID 602342;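 active means mean replicate activation score at least 90 and every replicate individually at or above 90; inconclusive means only one of the two criteria met; inactive means neither criterion met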;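 further: higher luciferase means less miR-122 activity so hits act as miR-122 inhibitors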
Cneo AK release = Cryptococcus neoformans lysis via adenylate kinase release. C. neoformans lysis, adenylate kinase release luminescence, 4 h; normalised: neutral wells 0, clomiphene wells 100. hit rate 0.2% among 360,000. lysis activity, % at 15 µM. AID 651654;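 active means mean lysis activity across replicates of at least 80%, whatever share of replicates individually reach that level; inactive means mean lysis activity below 80%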
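Assay system: Cryptococcus neoformans yeast cells / Dosing: single-point compound dose / Timing: 4 h at 37 °C static, read 1 h later / Measured by: luminescence of released adenylate kinase using an AK detection reagent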
rRNA inh HTS = inhibitors of bacterial rRNA selective over humanized ribosomes | GFP signal change (wild-type ribosome), % (test concentration not listed) | E. coli WT GFP vs humanized-ribosome RFP mutants, fluorescence, 24 h; active compounds read low; DMSO median 0, no signal -100 | AID 720706 | hit rate 1.6% among 350,000;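 active means significant combined selectivity score with lowered wild-type GFP, culture density cut under 30%, mutant RFP and density less affected; inactive means any of these conditions unmet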
The depositor's hits bear a star; ? = inconclusive; nt = not tested or not shown; [ ] = remark or other dose. Compounds with a hit are over-represented: about 3.1% of the library has one in this group of screens.

SMILES	DENV2 CPE rescue	E-sel inducer	miR122 inh	Cneo AK release	rRNA inh HTS
O=C(Nc1ccc(F)cc1)N1CC(=O)N2[C@H](C1)[C@H](c1ccc(Br)cc1)[C@@H]2CO	12	0	nt	nt	0
COc1ccc(C(C(=O)NC2CCCC2)N2CCc3ccccc32)cc1 (stereo not drawn)	57*	1	2	-3	-3
N/C(=N/OC(=O)c1ccccc1Cl)c1nonc1N	0	nt	1	nt	-23*
O=C(NCC1CC1)[C@H]1N[C@H]2c3ccc(C4=CCCCC4)c(=O)n3C[C@H]2[C@@H]1CO	1	-1	nt	0	-3
CCCN(C)C[C@@H]1Oc2ncc(-c3cccc(C#N)c3)cc2C(=O)N([C@H](C)CO)C[C@H]1C	-4	0	6[16.7 µM]	-7	0
CO[C@@H]1CN(C)C(=O)c2ccc(NC(=O)CC(F)(F)F)cc2OC[C@H](C)N(C(=O)C2CCOCC2)C[C@H]1C	-2	nt	nt	nt	nt
C/C=C/c1ccc2c(c1)[C@@H]1[C@@H](CCN1S(=O)(=O)c1ccccc1C)[C@H](CO)N2	12	0	nt	nt	-14
Nc1nonc1-n1nnc(C(=O)N/N=C/c2cccc(Cl)c2)c1-c1cccs1	-4	nt	3	1	-17*
COc1ccc(S(=O)(=O)Nc2ccc3c(c2)C(=O)N([C@@H](C)CO)C[C@@H](C)[C@H](CN(C)C(=O)Nc2cccc4ccccc24)OCCCC[C@@H](C)O3)cc1	-15	3	-5[16.7 µM]	-1	-2
CCNC(=O)C[C@H]1CC[C@H]2[C@@H](COc3ccc(NC(=O)c4ccc(F)c(F)c4)cc3C(=O)N2C)O1	-9	0	-30[16.7 µM]	-1	0
Cn1c(=O)n(C)c2cc(NS(=O)(=O)c3ccc(C(C)(C)C)cc3)ccc21	5	nt	107*	nt	-20
Cc1ccccc1CC1(CO)CCCN(Cc2ccccc2Cl)C1 (stereo not drawn)	10	0	1	4	-28*
Cc1ccc(S(=O)(=O)c2c(CO)c(-c3ccccc3)nn2C)cc1	3	nt	nt	nt	-11
COc1ccc(NC(=O)CSc2n[nH]c(-c3ccco3)n2)cc1	1	nt	1	2	1
O=S(=O)(N[C@H]1CC[C@H](CCn2cc(C3CC3)nn2)O[C@@H]1CO)c1ccc(Cl)cc1	-6	0	nt	0	-1
C[C@H](CO)N1C[C@H](C)[C@@H](CN(C)Cc2cccc3c2OCCCO3)OCc2ccccc2-c2c(n(C)c3ccccc23)C1=O	nt	nt	nt	nt	-8
CN1CCC2CC1c1cc(-c3ccc(C(F)(F)F)cc3)ccc12 (stereo not drawn)	21*	0	-2	1	-1
Cc1noc(C)c1S(=O)(=O)Nc1ccc2c(c1)C(=O)N([C@@H](C)CO)C[C@@H](C)[C@@H](CN(C)Cc1ccc(Cl)c(Cl)c1)OCCCC[C@@H](C)O2	-6	0	-3[16.7 µM]	3	-5
CC(=O)n1nc(-c2ccccc2)nc1NCc1ccc(N(C)C)cc1	-5	5	3	0	-25*
O=C(Cc1ccccc1)N[C@H]1CC[C@H](CC(=O)N2CCCCC2)O[C@H]1CO	-2	0	nt	-2	2
COC(=O)c1ccc(COc2ccc(C)cc2[N+](=O)[O-])o1	-1	0	1	-1	-24*
COc1ccc(C(=O)Nc2ccc(S(=O)(=O)N3CCCC3)cc2)cc1	0	nt	nt	nt	-32*
Cc1cccc(-c2ccc([C@H]3[C@@H](CO)N4CCCCN(S(=O)(=O)c5cccc(C)c5)C[C@H]34)cc2)c1	55*	-1	1[16.7 µM]	12	-33
O=C(C[C@H]1CC[C@H]2[C@@H](COC[C@H](O)CN2C(=O)Nc2ccccc2)O1)NC1Cc2ccccc2C1	-5	0	-4[16.7 µM]	-6	-8
C[C@@H]1CN([C@H](C)CO)C(=O)Cc2cc(NC(=O)Nc3cccc4ccccc34)ccc2O[C@@H]1CN(C)S(=O)(=O)c1ccc(Cl)cc1	10	1	nt	nt	4
SMILES	DENV2 CPE rescue	E-sel inducer	miR122 inh	Cneo AK release	rRNA inh HTS
CCC(=O)N1CCN(c2ccnc3cc(Cl)ccc23)CC1	-4	nt	nt	nt	-8
C/C=C/c1ccc([C@@H]2[C@H](CO)N(Cc3cccc(F)c3)C23CN(C(=O)CC)C3)cc1	-8	0	nt	nt	-1
CC(C)(C)NS(=O)(=O)c1ccc(OCC(=O)Nc2ccc3c(c2)OCCO3)cc1	nt	nt	112*	-5	nt
CN(C)CCCNC(=O)C[C@H]1CC[C@@H]2[C@H](COc3ccc(NC(=O)c4cccc(F)c4)cc3C(=O)N2C)O1	9	0	-8[16.7 µM]	-2	2
CO[C@@H]1CN(C)C(=O)c2ccc(NC(=O)Nc3c(C)noc3C)cc2OC[C@@H](C)N(CCC(F)(F)F)C[C@H]1C	-2	0	nt	13	-1
CCOC(=O)c1cc(S(=O)(=O)NCCc2ccccc2)cn1C	-1	nt	114*	-1	2
COc1cccc(-c2ccc([C@@H]3[C@@H](CO)N(C(=O)Cc4ccccc4)[C@H]3C#N)cc2)c1	6	0	nt	0	-13
Cc1nn(-c2ccccc2)c(N)c1Sc1ccccc1[N+](=O)[O-]	3	-3	nt	nt	-37*
Cc1ccc(-c2cc(C(=O)NNC(=O)c3csc(N4CCOCC4)n3)c3ccccc3n2)cc1	9	0	-4	-4	-19*
COCC(=O)Nc1ccc2c(c1)OC[C@H](C)N(C(=O)Cc1ccccn1)C[C@H](C)[C@H](OC)CN(C)C2=O	7	0	0[16.7 µM]	-2	1
COc1cccc(-c2cccc(-c3nc(C(=O)Nc4ccc(-c5ccccc5)cc4)cc4c3[C@@H](CCO)N(S(=O)C(C)(C)C)C4)c2)c1 (stereo partly drawn)	?	36*	nt	nt	6
CO[C@H]1CN(C)C(=O)c2ccc(NC(=O)Nc3cccc(F)c3)cc2OC[C@@H](C)N(C(=O)Nc2c(C)noc2C)C[C@@H]1C	25*	-1	nt	0	-3
O=C(CCCCCNC(=O)c1ccccc1Br)N=Nc1c(O)[nH]c2ccccc12	0	88*	15	nt	0
O=C(CNC(=O)Cc1ccccc1)N=Nc1c(O)[nH]c2ccccc12	-4	nt	-2	0	3
C[C@@H]1CN([C@H](C)CO)C(=O)c2cccc(NC(=O)c3cnccn3)c2O[C@@H]1CN(C)Cc1ccc(C(F)(F)F)cc1	4	nt	1[16.7 µM]	25	-8
CC(C)CC#Cc1cnc2c(c1)C(=O)N([C@H](C)CO)C[C@@H](C)[C@H](CN(C)C(=O)c1ccc3c(c1)OCO3)O2	-10	74*	-4[16.7 µM]	2	-2
O=C(CSc1nc2ccccc2s1)NCc1cc([N+](=O)[O-])ccc1O	nt	0	1	-19	-31*
